PMC3359018 (Chemical science (Royal Society of Chemistry : 2010), 2011)
pKd: −log10 of the molar value.

How the values were obtained:
[1] = target: T1, DC-SIGN producing Raji cells (Homo sapiens, UniProt Q9NNX6); assay: Flow cytometry assay of binding and uptake of fluorescent mannosylated probe; assay type: cell-based; settings: competitor at 100 mM; Man-Fl-BSA probe
T1 sequence (Q9NNX6 1-404): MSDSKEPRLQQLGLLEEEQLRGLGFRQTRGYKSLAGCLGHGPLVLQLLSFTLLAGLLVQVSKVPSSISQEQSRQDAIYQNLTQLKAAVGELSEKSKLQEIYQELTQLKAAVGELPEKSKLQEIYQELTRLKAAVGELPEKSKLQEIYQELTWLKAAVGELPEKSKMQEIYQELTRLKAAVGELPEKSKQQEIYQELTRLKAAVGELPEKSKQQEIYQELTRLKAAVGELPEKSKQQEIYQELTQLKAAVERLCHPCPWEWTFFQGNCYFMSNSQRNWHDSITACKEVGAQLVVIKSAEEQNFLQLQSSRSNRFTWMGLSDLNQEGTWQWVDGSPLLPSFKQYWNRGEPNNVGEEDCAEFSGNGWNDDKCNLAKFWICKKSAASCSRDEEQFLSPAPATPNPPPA
How it was run: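 Raji (Burkitt's lymphoma) cells stably transfected with a DC-SIGN expression vector. Surface DC-SIGN was checked with AZND1-PE antibody by microscopy and with DCN46-FITC by flow cytometry. Cells were exposed to fluorescent Man-Fl-BSA with or without test compound; ManNAc (100 mM) served as carbohydrate competitor. Percent inhibition was taken from the geometric mean fluorescence, normalized to cells without inhibitor.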

[2] = target: T2, extracellular domain of DC-SIGN (immobilized tetrameric DC-SIGN) (Homo sapiens, UniProt Q9NNX6); assay type: binding; settings: read-out: Kd of probe to immobilized tetrameric DC-SIGN
T2 sequence (Q9NNX6 59-404 limits assumed): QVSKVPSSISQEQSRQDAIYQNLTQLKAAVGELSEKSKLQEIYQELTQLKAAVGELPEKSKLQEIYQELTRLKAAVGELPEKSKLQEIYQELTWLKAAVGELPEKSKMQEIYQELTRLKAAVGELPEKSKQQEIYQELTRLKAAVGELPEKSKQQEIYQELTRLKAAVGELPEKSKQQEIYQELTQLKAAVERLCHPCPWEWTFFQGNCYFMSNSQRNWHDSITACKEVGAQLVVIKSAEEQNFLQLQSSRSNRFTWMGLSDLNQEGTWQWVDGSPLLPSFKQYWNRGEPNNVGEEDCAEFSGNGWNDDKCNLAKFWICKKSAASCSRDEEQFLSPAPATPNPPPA

Row | probe uptake by DC-SIGN-positive cells [1] | pKd [2] | Molecule
1 | significant decrease |  | CC(=O)N[C@@H]1C(O)O[C@H](CO)[C@@H](O)[C@@H]1O (some centres unmarked) [ManNAc, N-acetylmannosamine]
2 |  | 2.70 | Man-Fl-BSA: fluorescent mannosylated glycoconjugate probe (fluorescein, mannose, BSA)
